# A selection: hits, their analogues and other compounds. The true share with any hit is near 2.3%.
# TCR-CD3 inh = human TCR-CD3 binding inhibition | TAMRA-labeled TCR probe fluorescence, biochemical | inhibition, % at 9.4 µM | 0.37% of 360,000 active | AID 651800; in the data active = inhibition above about 19%;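 note: recombinant mutant TCR 2C K166C tagged with TAMRA read by polarization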
# pPAFAH FP inh = pPAFAH (human) enzyme inhibition. AID 463082. 1.5% of 330,000 active. Q13093. recombinant pPAFAH, FP-rhodamine probe fluorescence polarization. inhibition, % at 3.39 µM;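 active = inhibition above the mean inhibition across the screen plus 3 SD, cut at about 25% in these data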;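 note: inhibitors block binding of the rhodamine activity-based probe so polarization drops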
# SIAE primary = human SIAE inhibition, primary screen; SIAE FP-Rh probe binding, fluorescence polarization; 0.69% of 370,000 active; AID 1053197; inhibition, % at 9.66 µM;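 active = inhibition above a cutoff: mean of compounds within the control limits plus 3 SD of those, cut at about 17% in these data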
# mABHD4 FP = inhibitors of mouse ABHD4; Q8VD66; purified mABHD4, FP-Rh probe fluorescence polarization; inhibition, % at 8.92 µM; 0.54% of 370,000 active; AID 720543;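 active = inhibition exceeding the mean over every tested compound plus 3 SD, cut at about 30% in these data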
# Target sequence (Q8VD66 whole entry, looked up): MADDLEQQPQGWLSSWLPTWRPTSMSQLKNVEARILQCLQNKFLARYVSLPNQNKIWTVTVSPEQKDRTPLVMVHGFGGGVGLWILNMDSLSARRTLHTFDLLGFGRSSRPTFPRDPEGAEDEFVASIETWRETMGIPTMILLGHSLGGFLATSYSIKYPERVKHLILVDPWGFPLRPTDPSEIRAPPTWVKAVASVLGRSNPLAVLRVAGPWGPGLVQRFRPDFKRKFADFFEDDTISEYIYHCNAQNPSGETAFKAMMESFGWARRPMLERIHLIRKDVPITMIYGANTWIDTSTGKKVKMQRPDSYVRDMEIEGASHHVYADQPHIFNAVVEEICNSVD
#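 Assay system: Wild-type mouse ABHD4 protein | Medium: HEPES pH 7.0 buffer, 150 mM NaCl, 0.01% Pluronic F-127 | Incubation: Enzyme–compound pre-incubation 45 min, then probe 60 min, both 25 °C | Technique: Fluorescence polarization with parallel and perpendicular emission, 525/598 nm | Evaluation: % inhibition of FP-Rh probe binding versus controls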
# HTRA1 inhibitor = inhibitors of human serine peptidase HTRA1; recombinant HTRA1, FP-rhodamine activity-based probe, fluorescence polarization; inhibition, % at 5.96 µM; 0.5% of 340,000 active; AID 504803; in the data active = inhibition above about 36%
# SIAE confirm = human SIAE inhibition, confirmation. 13% of 2,300 active. shares compounds with SIAE primary. SIAE FP-Rh activity-based probe, fluorescence polarization. AID 1117263. inhibition, % at 9.66 µM;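 active = mean inhibition of the replicates above the hit cutoff set in the primary screen, cut at about 17% in these data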;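 note: inhibitors lower polarization as more probe stays unbound to SIAE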
# Hits are given with their value; - = inactive; . = no result shown.
SMILES,TCR-CD3 inh,pPAFAH FP inh,SIAE primary,mABHD4 FP,HTRA1 inhibitor,SIAE confirm
CCC[C@H]1[C@@H](NC(=O)/C=C/c2ccccc2)CC[C@@]23CCCN2C(=O)CCC[C@@H]13,.,.,-,-,.,.
CCN1Cc2nnn(CC3CCCCC3)c2-c2ccccc2S1(=O)=O,.,.,-,-,.,.
C=CCN1[C@@H](Cc2ccccc2)COc2cc(F)ccc2S1(=O)=O,.,.,-,-,.,.
CCC1OC(C(C)C)Cc2[nH][nH]c(=O)c21 (stereo not drawn),-,.,17,-,.,-
FC(F)(F)Oc1ccc(Cn2ccc3ccc(-c4ccc5ccn(Cc6ccccc6)c5c4)cc32)cc1,.,.,-,-,.,.
Fc1cccc(NC(=S)N2CCn3cccc3C2c2cccnc2)c1 (stereo not drawn),-,-,25,-,-,-
CS(=O)(=O)N(CC(=O)N1CCN(Cc2ccccc2)CC1)c1ccccc1Br,-,-,19.1,-,-,-
COc1ccc(/C=N/n2c(-c3ccccc3)n[nH]c2=S)cc1,-,-,21.9,-,-,-
COc1cccc(C(=O)OC(C)C(=O)Nc2ccc3c(c2)OCO3)c1 (stereo not drawn),-,-,19,-,-,-
COc1ccc(N2CCN(C(=O)CN(c3ccccc3)S(C)(=O)=O)CC2)cc1,-,-,19.9,-,-,-
CN(Cc1ccccc1)C(=O)OCc1cn(Cc2cc(F)cc(F)c2)nn1,.,.,-,-,.,.
OC[C@@H]1CC[C@@H]2O[C@H](CCc3ccc(-c4ccc(F)cc4)cc3)[C@H](n3cc(C4CC4)nn3)C[C@@H]2O1,.,.,-,-,.,.
Cc1ccc(CNC(=O)c2ccc(S(=O)(=O)N3CCCCC3)cc2)cc1,-,.,-,-,-,.
CCCCn1c(N)c(Br)c(=O)[nH]c1=O,-,-,-,-,-,.
CCC(=O)NC(c1ccco1)c1cc(Br)c2cccnc2c1O (stereo not drawn),-,.,19,-,.,-
CCCCOc1ccc(C(=O)n2ccc3ccc(-c4ccc5ccn(Cc6ccc(OC)cc6)c5c4)cc32)cc1,.,.,-,-,.,.
CCCCC(=O)NCCNC(=O)c1cc(OCC(F)(F)F)ccc1OCC(F)(F)F,-,-,26,-,-,-
CCC(CC)C(=O)NCCCCc1ccccc1,-,-,20,-,-,-
CCN(CC)c1ccc(/C=N/NC(=O)c2c[nH]c3ccccc23)cc1,-,-,24,-,-,-
CC(=O)N1CCN(C(=O)CCc2nnc(CCCCc3ccccc3)o2)CC1,-,-,-,-,-,.
COc1ccc(C2CC(=O)Nc3ccccc3S2(=O)=O)cc1OC (stereo not drawn),-,-,18,-,-,-
CN(C)c1ccc(CN(CC2CCCO2)C(=O)c2cc3ccccc3o2)cc1 (stereo not drawn),-,.,20.5,-,-,-
COc1ccc(O)c(/C=N/Nc2nc(C)cc(-c3ccccc3)n2)c1,-,-,22,-,-,-
NNC(=O)c1sc2nc(N3CCOCC3)c3c(c2c1N)CCCC3,-,-,18,-,.,-
Nc1ncnc2c1ncn2[C@@H]1O[C@H](C(=O)N[C@@H](CO)c2ccccc2)[C@@H](O)[C@H]1O,-,.,17.3,-,.,19.4
SMILES,TCR-CD3 inh,pPAFAH FP inh,SIAE primary,mABHD4 FP,HTRA1 inhibitor,SIAE confirm
COc1ccc(C(=O)Nc2c(N)nc(SCC(=O)Nc3ccc(NC(C)=O)cc3)[nH]c2=O)cc1OC,-,-,18,-,-,-
CN(C)C(=O)N1CCN(C(=O)[C@H](CCc2ccccc2)NC(=O)[C@H]2O[C@@H](n3cnc4c(N)ncnc43)[C@H](O)[C@@H]2O)CC1,-,.,35.6,-,.,43.3
Cc1cc(C)nc(/N=C(\N)Nc2ccc3c(c2)OCCO3)n1,-,-,18,-,-,-
Cc1cc(C)n2nc(SCC(=O)c3cc(C)n(CC4CCCO4)c3C)nc2n1 (stereo not drawn),-,-,19.5,-,-,-
O=C(COC(=O)c1ccc[nH]c1=O)NC1CCCCCCC1,-,-,18.1,-,-,-
Cc1ccc2ncnc(NCCC(=O)O)c2c1,-,-,-,-,-,.
Nn1c(SCC(=O)N2CCCC2)nnc1-c1cccs1,-,.,17,-,-,-
Cc1ccc(CSc2nnc(C)c(=O)[nH]2)cc1,-,-,-,-,-,.
Cc1cccc(NC(=O)COC(=O)CC2CCCC2)c1C,-,.,-,-,-,.
Nc1c(C(=O)N2CCOCC2)sc2nc(N3CCOCC3)c3c(c12)CCCC3,-,-,-,-,-,.
O=C(CN1C(=O)NC2(CCOc3ccccc32)C1=O)c1ccc(F)c(F)c1 (stereo not drawn),-,-,-,-,-,.
O=C(COC(=O)c1ncc(Cl)c(Cl)c1Cl)Nc1cccnc1Cl,-,-,-,-,-,.
Nc1c(C(=O)NCc2ccccc2)sc2nc(N3CCOCC3)c3c(c12)CCCC3,-,27,19,-,-,-
Cc1ccccc1N1CCN(C2=NC(=O)/C(=C/c3cn[nH]c3-c3ccccc3)S2)CC1,-,-,23.7,-,-,-
CCOC(=O)[C@]12CCCC=C1N(Cc1ccc(OC)cc1)C(=O)[C@@H]2CC(=O)N1CCSCC1,.,.,-,-,.,.
Cn1c(=O)oc2cc(S(=O)(=O)N3CCC(C(=O)N4CCN(c5ccc(F)cc5)CC4)CC3)ccc21,-,-,19.5,-,-,-
CO[C@H]([C@H](C)/C=C/N(C)C=O)[C@@H](C)C(=O)CC[C@H](C)[C@H](O)[C@H](C)[C@H]1OC(=O)/C=C/C(C)=C/C[C@H](O)C[C@@H]2C=CC[C@@H](C[C@H](OC)C(C)(O)[C@@H](OC)C[C@@H](OC)[C@@H]1C)O2 (stereo partly drawn),.,.,-,-,.,.
C[N+](C)(C)c1ccc(/C=N/Nc2nc(Cl)c(C#N)c(Cl)c2Cl)cc1,-,-,-,-,-,.
COc1cc(CNC(=O)c2cc(C(=O)NCc3cc(OC)cc(OC)c3)n(C)n2)cc(OC)c1,-,.,19.9,-,-,-
CCCc1cc(=O)[nH]c(SCC(=O)NC2CCCc3ccccc32)n1 (stereo not drawn),-,-,-,-,-,.
CC(C)C[C@H]1CNC(=O)C(=O)N1C[C@H]1CCCN1C[C@H](CC(C)C)N1C[C@H](CC(C)C)N(CCc2ccccc2)C(=O)C1=O,-,.,-,-,.,.
Oc1ccc(/C=N/n2c(-c3ccco3)csc2=Nc2cccnc2)c(O)c1,-,-,-,-,-,.
COc1ccccc1C(=O)N1CCN(C(=O)[C@H]2O[C@@H](n3cnc4c(N)ncnc43)[C@H](O)[C@@H]2O)CC1,-,.,23.0,-,.,21.3
COC(=O)c1cc2c(c3c4ccccc4n(S(=O)(=O)c4cccc(C)c4)c13)C(=O)N(Cc1ccc(N(C)C)cc1)C2,-,.,-,-,.,.
CCC(CC)C(=O)NCCc1ccc(OC)cc1,-,-,17,-,-,-

# From PubChem BioAssay
